The subject of test [1] is MDA-MB-231. Description: Cytotoxicity against human MDA-MB-231 cells after 24 hrs by MTT assay. It counts as functional, cell-based. The settings on record: MDA-MB-231, 24 h. Summed up: (§1)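 Cells in DMEM, 10% FBS, 37 °C, 5% CO2, plated and incubated 24 h; compounds diluted in phenol-red-free DMEM with 0.5% FBS, vehicle control; after exposure, MTT (5 mg/mL stock) added 3 h, formazan dissolved in DMSO, absorbance 570 nm; IC50 derived; podophyllotoxin and tamoxifen positive controls.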

In test [2] the test system is MCF7. Description: Cytotoxicity against human MCF7 cells after 24 hrs by MTT assay. It is filed as functional, cell-based. Particulars: MCF7, 24 h. A digest of the protocol:
as §1

Test [3] addresses T1, Tubulin (Homo sapiens) (UniProt P68371+Q9H4B7+P0DPH7+P68366+Q13509+Q71U36+P04350+Q3ZCM7+P07437+P68363+Q9BQE3+Q6PEY2+Q13885+Q9BVA1+Q9BUF5). The experiment in a line: Induction of tubulin polymerization (unknown origin) at 10 to 40 uM measured every min for 1 hr in presence of PDT. It is filed as protein-complex assay. Summed up: (§2)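 Tubulin 3 mg/mL in 80 mM PIPES pH 6.9, 2 mM MgCl2, 0.5 mM EGTA, 1 mM GTP, 15% glycerol at 37 °C with test compounds at varied concentrations; turbidity at 340 nm read every min for 1 h; podophyllotoxin inhibitor and paclitaxel stabiliser references, DMSO negative control.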

Test [4] has as its system MCF7. Description: Induction of microtubule polymerization in human MCF7 cells assessed as actin-tubulin cytoskeleton stabilization at 10 uM by confocal microscopy. It counts as cell-based. A digest of the protocol:
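MCF-7 cells treated, immunostained for actin and tubulin, and examined by confocal microscopy; paclitaxel-treated cells as positive control.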

The target of test [5] is T1, Tubulin (Homo sapiens). Description: Induction of tubulin polymerization (unknown origin) at 10 to 40 uM measured every min for 1 hr. It counts as protein-complex assay. A digest of the protocol: as §2
Test [6] concerns MDA-MB-231. Description: Cytotoxicity against human MDA-MB-231 cells after 48 hrs by MTT assay. It is filed as functional, cell-based. The settings on record: MDA-MB-231, 48 h. A digest of the protocol:
as §1
A general note: Formazan colour is commonly taken as a measure of viable cells.

Test [7] deals with MDA-MB-231. The experiment in a line: Cytotoxicity against human MDA-MB-231 cells after 72 hrs by MTT assay. It counts as functional, cell-based. The settings on record: MDA-MB-231, 72 h. A digest of the protocol:
as §1

The species named for test [8] is Homo sapiens. The experiment in a line: Induction of microtubule stabilization (unknown origin) at 4 to 20 uM.
In test [9] the test system is MCF7. Description: Cytotoxicity against human MCF7 cells after 48 hrs by MTT assay. It is filed as functional, cell-based. The settings on record: MCF7, 48 h. A digest of the protocol:
as §1

Test [10] relates to MDA-MB-231. The experiment in a line: Cytotoxicity against human MDA-MB-231 cells after 48 to 72 hrs by MTT assay. It is filed as functional, cell-based. A digest of the protocol:
as §1

Test [11] has as its system MCF7. The experiment in a line: Cytotoxicity against human MCF7 cells after 48 to 72 hrs by MTT assay. It counts as functional, cell-based. A digest of the protocol:
as §1

In test [12] the test system is HEK293. The experiment in a line: Cytotoxicity against human HEK293 cells after 24 hrs by MTT assay. It counts as cell-based. The settings on record: HEK293, 24 h. A digest of the protocol: as §1
Test [13] concerns MCF7. Description: Cytotoxicity against human MCF7 cells after 72 hrs by MTT assay. It counts as functional, cell-based. The settings on record: MCF7, 72 h. Summed up: as §1

Active and inactive are the calls of the source. The rule behind the calls is not given here. Where only a bound is given, the exact number is not on record here.

This passage reports IC50 and Activity results from ChEMBL document CHEMBL3112586, “Synthesis of neolignans as microtubule stabilisers” (Bioorg Med Chem, 2014).

In the case of `COc1ccc(/C=C(\C(N)=O)c2cc(/C=C/C(N)=O)cc(OC)c2OC)cc1OC`, the concentration for half-maximal inhibition (IC50) turned out to be 32 µM in [1] and 100 µM in [2].
In the case of `CCOC(=O)/C=C/c1cc(OC)c(O)c(/C(=C/c2ccc(O)c(OC)c2)C(=O)OCC)c1`, the 50% inhibitory concentration (IC50) in [1] and in test [2] was > 100 µM throughout.
For `CC(=O)O[C@H]1C(=O)[C@@]2(C)[C@H]([C@H](OC(=O)c3ccccc3)[C@]3(O)C[C@H](OC(=O)[C@H](O)[C@@H](NC(=O)c4ccccc4)c4ccccc4)C(C)=C1C3(C)C)[C@]1(OC(C)=O)CO[C@@H]1C[C@@H]2O`, the outcome in test [3] was inactive. The result in test [4] and in [5] was Active.
In [1], `COc1ccc(/C=C(\C(=O)O)c2cc(/C=C/C(=O)O)cc(OC)c2OC)cc1OC` returned an IC50 of 85 µM.
Turning to `COc1cc(/C=C(\C(N)=O)c2cc(/C=C/C(N)=O)cc(OC)c2O)ccc1O`, the figures for the IC50 in [1] and in test [2] were 80 µM and 100 µM, respectively.
Turning to `CCOC(=O)/C=C/c1cc(OC)c(O)c(/C(=C/c2ccc(OC(C)=O)c(OC)c2)C(=O)OCC)c1`, the IC50 in test [1] and in test [2] was > 100 µM in each case.
For `CCOC(=O)C(=C\c1cc(OC)c(OC(C)=O)c(OC)c1)/C(=C/c1cc(OC)c(OC(C)=O)c(OC)c1)C(=O)OCC`, the concentration for half-maximal inhibition (IC50) in test [1] and in [2] was > 100 µM throughout.
As to `CCOC(=O)/C=C/c1ccc(O)c(/C(=C/c2ccc(OC(C)=O)cc2)C(=O)OCC)c1`, the IC50 in test [6] worked out at 3.22 µM; in [7] it was 0.21 µM; in test [9], 9.65 µM; in test [1] it was 16 µM; in [2], 66 µM; in test [12] it was 20 µM. Moreover, it took 0.82 µM to reach half-maximal inhibition in [13] (IC50). Also, the result in test [8], in [10], in [11] and in [5] was Active. The outcome in test [3] was inactive.
`COc1cc([C@@H]2c3cc4c(cc3[C@H](O)[C@H]3COC(=O)[C@H]23)OCO4)cc(OC)c1OC` [PODOFILOX]: the half-maximal inhibitory concentration (IC50) in test [1] is 35.7 µM; in [2] it was 65 µM; in [12], 50 µM.
Turning to `CCOC(=O)/C=C/c1ccc(OC)c(/C(=C/c2ccc(OC)cc2)C(=O)OCC)c1`, the IC50 in test [1] and in test [2] was > 100 µM each time.
As to `CCOC(=O)/C=C/c1cc(OC)c(O)c(OC)c1/C(=C/c1cc(OC)c(O)c(OC)c1)C(=O)OCC`, the IC50 is 92 µM in [1] and 74 µM in test [2].
As to `CCOC(=O)/C=C/c1cc(OC)c(OC)c(/C(=C/c2ccc(OC)c(OC)c2)C(=O)OCC)c1`, the 50% inhibitory concentration (IC50) in test [1] and in test [2] was > 100 µM each time.
Regarding `CC/C(=C(\c1ccccc1)c1ccc(OCCN(C)C)cc1)c1ccccc1` [TAMOXIFEN], the half-maximal inhibitory concentration (IC50) in test [12] is 26 µM.
Regarding `CCOC(=O)C(=C\c1cc(OC)c(O)c(OC)c1)/C(=C/c1cc(OC)c(O)c(OC)c1)C(=O)OCC`, the IC50 is 82 µM in test [1] and > 100 µM in test [2].
Consider `CCOC(=O)C(=C\c1cc(OC)c(OC)c(OC)c1)/C(=C/c1cc(OC)c(OC)c(OC)c1)C(=O)OCC`, for which the results for the half-inhibitory concentration (IC50) in [1] and in test [2] were > 100 µM and 100 µM, respectively.
Regarding `COc1ccc(/C=C(\CO)c2cc(/C=C/CO)cc(OC)c2OC)cc1OC`, the concentration for half-maximal inhibition (IC50) in test [1] and in [2] was > 100 µM in each case.
As to `COc1ccc(/C=C(\COC(C)=O)c2cc(/C=C/COC(C)=O)cc(OC)c2OC)cc1OC`, the 50% inhibitory concentration (IC50) in [1] and in test [2] was > 100 µM in each case.

Usually IC50 stands for the concentration that gives 50% inhibition.
